Experimental findings from ChEMBL document CHEMBL4513216, “Probing the Open Global Health Chemical Diversity Library for Multistage-Active Starting Points for Next-Generation Antimalarials” (ACS Infect Dis, 2020) are described below.

Each structure is given as a SMILES string.

A short description of the data set: Toxicity liver stage against HepG2, at 10uM. In kind it is cell-based. Details: test concentration 10 uM, cell line HepG2-A16-CD81EGFP. Particulars: human, HepG2-A16-CD81EGFP cells; read-out: INHIBITION
The procedure, abridged:
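Uninfected HepG2-A16-CD81EGFP cells, 3 × 10^3 per well, 1536-well, plated on prespotted compound at 10 μM final, parasite-free screening media added to match infected plates; puromycin 10 μM positive, DMSO 0.5% negative; run in parallel with 48 h PbLuc assay at 37 °C, 5% CO2; viability by CellTiter-Glo luminescence, normalized to controls.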
On to `COc1cc(N2CCC3(CCCN(Cc4ccccn4)C3)C2)ncn1` (centres undefined), for which the cytotoxicity at 10 µM is -88.6%.
For the compound `CC(=O)Nc1ccc2nc(-c3nccn3CC(C)(C)CO)ccc2c1`, the cytotoxicity at 10 µM was 3.89%.
Regarding `c1ccc2c(OCCN3CCn4c(nnc4C4CC4)C3)cccc2c1`, the cytotoxicity at 10 µM is -3.87%.
For `Cc1cnn(CCNCc2ccccc2C#N)c1` the value was -9.14%; for `CN(C)S(=O)(=O)NCc1nc(-c2cccc(F)c2)c(-c2ccccn2)[nH]1`, -7.76%; for `Cc1ccc2c(c1)c(Sc1ccccc1)c(CC(=O)O)n2C`, 3.56%.
For `Cc1nc[nH]c1CN1CCCn2nc(CN3CCC(F)(F)CC3)cc2C1` the value was 0.13%; for `Cc1csc(CN(C)CCOc2ccccc2)n1`, -3.18%; for `Cc1oncc1C(=O)N1CCC2(CC1)CC(N1CCOCC1)C2`, -2.69%.
The result for `CC1CCN(CCNCc2cc(-c3ccccc3)cn3nnnc23)CC1` reads -20.4%; that for `CCn1nc(C)c(CN2CCC(c3ccc(C(=O)O)cc3)C2)c1C` (centres undefined), 4.22%.
Consider `CCOCCn1nc(C)cc1C(=O)N1CC[C@](C)(O)C(C)(C)C1`, for which the cytotoxicity at 10 µM is 0.429%.
For the compound `Cc1cnn(CCNCCCOc2ccc3c(c2)OCO3)c1`, the cytotoxicity at 10 µM was -3.6%.
The result for `CCC(CC(=O)Nc1ccc2c(c1)CC(=O)N2)c1ccccc1` (centres undefined) reads -1.06%; that for `Cc1nc(N2CCCC2)nc2c1CCN(C(=O)C1CCCCC1)CC2`, 3.16%.
The result for `Cc1cnn(C(C)C2CC2)c1NC(=O)c1ccco1` (centres undefined) reads -1.19%; that for `COc1cccc2c3c(c(=O)[nH]c12)CCO3`, 5.57%.
As to `CN1C(Cn2cccn2)C[C@@H]2CN(Cc3ccccn3)CC[C@@H]21` (some centres undefined), the cytotoxicity at 10 µM came out at 0.763%.
For `CCc1cnc(CN(C)C2CCN(CC3CCN(C(C)=O)CC3)C2)o1` (centres undefined) the value was 4.84%; for `COc1ccc(C[C@H]2CN(c3nnc(C)s3)CC[C@@H]2OC)cc1`, -3.23%; for `c1ccc(-c2noc(C3CCN(CCCn4cncn4)CC3)n2)cc1`, -14.3%.
The result for `O=C(NCC1CC1)C1CN(C(=O)c2cccc(Cl)c2)CC12CCOCC2` (centres undefined) reads 1.18%.
Regarding `c1ccc(CN2CCOCC3(CCN(C4CCOCC4)C3)C2)cc1` (centres undefined), the cytotoxicity at 10 µM is 3.01%.
The result for `COC(=O)[C@@H]1CCCN1C(=O)c1cn(C/C=C/c2ccccc2)nn1` reads 3.61%.
With `Cc1n[nH]c(C)c1CCN(C)C(=O)c1ccc(CN2CCCCC2)cc1`, the cytotoxicity at 10 µM was -9.9%.
For `CN(c1ccncn1)C1CC2(CCN(C(=O)CCc3cccs3)C2)C1` (centres undefined) the value was -1.34%; for `COc1cccc(CNc2cc(N3CCCC3CO)ncn2)n1` (centres undefined), -12.5%; for `Cc1c(C)n(Cc2ccncc2)c2nc3c(c(N)c12)CCCCC3`, 1.26%.
Consider `CCc1nc(C)c(CN2CCN(c3ncnc4scc(C)c34)CC2)[nH]1`, for which the cytotoxicity at 10 µM was found to be 16.4%.
The result for `CCn1cc(-n2cc3nc(N4CCC(C)CC4)[nH]cc-3c2=O)cn1` reads 6.97%; that for `Cn1nnc2c1C(COCC1CC1)CN(C(=O)Cc1ccsc1)C2` (centres undefined), -0.11%; that for `CN(C)CCN1CC(C(=O)NCc2cccc(-n3cccn3)c2)CC1=O` (centres undefined), -0.0342%.
The result for `CCc1ccsc1C(=O)N1CCN(CC(N)=O)CC1` reads -1.1%; that for `Nc1ncc(-c2cccc(NC(=O)[C@@H]3CCCCN3)c2)cn1`, 1.86%; that for `CC(C)c1ccc(/C=C/CC(=O)NC2CCS(=O)(=O)CC2)cc1`, 5.5%.
As for `CC(=O)NCc1noc2c1CN(Cc1ccsc1)CC2`, the cytotoxicity at 10 µM was -3.21%.
The result for `CCS(=O)(=O)c1ccc2c(c1)OCCCO2` reads -2.3%; that for `Cc1nonc1CN(C)Cc1nc(-c2cccc(F)c2F)oc1C`, -2.71%; that for `CN(CCO)c1nc(-c2ccccn2)nc2c1CCNC2`, -4.12%.
